ChEMBL document CHEMBL4610084, “Antibacterial and ATP Synthesis Modulating Compounds from Salvia tingitana” (2020)

Key:
Format in all cases: functional
Staphylococcus capitis = experiment: Antibacterial activity against Methicillin-resistant Staphylococcus capitis MB71 after 24 hrs by microdilution assay; conditions: MB71, 24 h
Outline: (§1)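 Broth microdilution MIC, run as in an earlier cited report. Strains are clinical isolates identified by standard methods and MALDI-TOF; E. faecalis MB19 and MB51 are Ligurian seawater isolates. Highest concentration tested was 128 μg/mL. MICs are given in μg/mL and μM, with oxacillin and vancomycin as reference antibiotics.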

Enterococcus faecium [1] = experiment: Antibacterial activity against Enterococcus faecium MB3 after 24 hrs by microdilution assay; conditions: MB3, 24 h
Outline: (§2)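 Broth microdilution MIC against clinical or seawater-isolated strains (identified by standard procedures and MALDI-TOF), with compound solutions and testing as in earlier work. MIC reported in μg/mL and μM.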

Enterococcus avium = experiment: Antibacterial activity against Enterococcus avium MB119 after 24 hrs by microdilution assay; conditions: MB119, 24 h; outline: as §2
[2] = system: Staphylococcus epidermidis; experiment: Antibacterial activity against Methicillin-resistant Staphylococcus epidermidis MB169 after 24 hrs by microdilution assay; conditions: MB169, 24 h; outline: as §1
Staphylococcus aureus [3] = experiment: Antibacterial activity against Methicillin-resistant Staphylococcus aureus MB188 after 24 hrs by microdilution assay; conditions: MB188, 24 h; outline: as §1
Enterococcus faecalis [4] = experiment: Antibacterial activity against Enterococcus faecalis MB76 after 24 hrs by microdilution assay; conditions: MB76, 24 h; outline: as §1
Enterococcus faecalis [5] = experiment: Antibacterial activity against Vancomycin resistant Enterococcus faecalis MB1 after 24 hrs by microdilution assay; conditions: MB1, 24 h; outline: as §1
Enterococcus faecium [6] = experiment: Antibacterial activity against Enterococcus faecium MB2 after 24 hrs by microdilution assay; conditions: MB2, 24 h; outline: as §2
Enterococcus durans = experiment: Antibacterial activity against Enterococcus durans MB113 after 24 hrs by microdilution assay; conditions: MB113, 24 h; outline: as §2
[7] = system: Staphylococcus haemolyticus; experiment: Antibacterial activity against Methicillin-resistant Staphylococcus haemolyticus MB115 after 24 hrs by microdilution assay; conditions: MB115, 24 h; outline: as §1
[8] = system: Staphylococcus epidermidis; experiment: Antibacterial activity against Methicillin-resistant Staphylococcus epidermidis MB165 after 24 hrs by microdilution assay; conditions: MB165, 24 h; outline: as §1
Enterococcus faecium [9] = experiment: Antibacterial activity against Enterococcus faecium MB152 after 24 hrs by microdilution assay; conditions: MB152, 24 h; outline: as §2
Staphylococcus simulans = experiment: Antibacterial activity against Staphylococcus simulans MB94 after 24 hrs by microdilution assay; conditions: MB94, 24 h; outline: as §2
[10] = system: Staphylococcus lugdunensis; experiment: Antibacterial activity against Staphylococcus lugdunensis MB96 after 24 hrs by microdilution assay; conditions: MB96, 24 h; outline: as §2
Staphylococcus aureus [11] = experiment: Antibacterial activity against Methicillin-resistant Staphylococcus aureus MB18 after 24 hrs by microdilution assay; conditions: MB18, 24 h; outline: as §1
Enterococcus gallinarum = experiment: Antibacterial activity against Vancomycin resistant Enterococcus gallinarum MB111 after 24 hrs by microdilution assay; conditions: MB111, 24 h; outline: as §1
Staphylococcus warneri = experiment: Antibacterial activity against Methicillin-resistant Staphylococcus warneri MB74 after 24 hrs by microdilution assay; conditions: MB74, 24 h; outline: as §1
Enterococcus faecalis [12] = experiment: Antibacterial activity against Vancomycin resistant Enterococcus faecalis MB19 after 24 hrs by microdilution assay; conditions: MB19, 24 h; outline: as §1
[13] = system: Staphylococcus saprophyticus; experiment: Antibacterial activity against Staphylococcus saprophyticus MB41 after 24 hrs by microdilution assay; conditions: MB41, 24 h; outline: as §2
[14] = system: Enterococcus casseliflavus; experiment: Antibacterial activity against Vancomycin resistant Enterococcus casseliflavus MB159 after 24 hrs by microdilution assay; conditions: MB159, 24 h; outline: as §1
Staphylococcus hominis = experiment: Antibacterial activity against Methicillin-resistant Staphylococcus hominis MB124 after 24 hrs by microdilution assay; conditions: MB124, 24 h; outline: as §1
Enterococcus faecalis [15] = experiment: Antibacterial activity against Vancomycin resistant Enterococcus faecalis MB51 after 24 hrs by microdilution assay; conditions: MB51, 24 h; outline: as §1

| Compound | MIC (Staphylococcus capitis) | MIC (Enterococcus faecium [1]) | MIC (Enterococcus avium) | MIC [2] | MIC (Staphylococcus aureus [3]) [µg/mL] | MIC (Enterococcus faecalis [4]) | MIC (Enterococcus faecalis [5]) | MIC (Enterococcus faecium [6]) | MIC (Enterococcus durans) | MIC [7] | MIC [8] | MIC (Enterococcus faecium [9]) | MIC (Staphylococcus simulans) [µg/mL] | MIC [10] [µg/mL] | MIC (Staphylococcus aureus [11]) | MIC (Enterococcus gallinarum) | MIC (Staphylococcus warneri) | MIC (Enterococcus faecalis [12]) | MIC [13] | MIC [14] | further results |
| --- | --- | --- | --- | --- | --- | --- | --- | --- | --- | --- | --- | --- | --- | --- | --- | --- | --- | --- | --- | --- | --- |
| COC(=O)[C@]1(C)CCC[C@@]2(C)[C@H]1[C@@H](O)C[C@@](C)(O)[C@@H]2CC/C(C)=C/[C@H](O)[C@H]1OC(=O)C=C1C | 276 µM | 276 µM | 138 µM | > 128 µg/mL | > 128 | 276 µM | 138 µM | 276 µM | 138 µM | 276 µM | 276 µM | 138 µM | > 128 | > 128 | 276 µM | 276 µM | 138 µM | 276 µM | > 128 µg/mL | 276 µM | MIC (Staphylococcus hominis): 138 µM; MIC (Enterococcus faecalis [15]): 138 µM |
| COc1ccc(-c2cc(=O)c3c(OC)c(OC)c(OC)cc3o2)cc1 | 390 µM | 195 µM | 390 µM | 390 µM | > 128 | 390 µM | 195 µM | 390 µM | 195 µM | > 128 µg/mL | > 128 µg/mL | 195 µM | > 128 | > 128 | 390 µM | 195 µM | 390 µM | 195 µM | > 128 µg/mL | 390 µM | MIC (Staphylococcus hominis): 390 µM; MIC (Enterococcus faecalis [15]): 390 µM |
| CC1=CC(=O)O[C@@H]1C/C=C(\C)CC[C@@H]1[C@@]2(C)CCC[C@@](C)(CO)[C@@H]2[C@@H](O)C[C@@]1(C)O | > 128 µg/mL | > 128 µg/mL | > 128 µg/mL | > 128 µg/mL | > 128 | > 128 µg/mL | > 128 µg/mL | > 128 µg/mL | > 128 µg/mL | > 128 µg/mL | > 128 µg/mL | > 128 µg/mL | > 128 | > 128 | > 128 µg/mL | > 128 µg/mL | > 128 µg/mL | > 128 µg/mL | > 128 µg/mL | > 128 µg/mL | MIC (Staphylococcus hominis): > 128 µg/mL; MIC (Enterococcus faecalis [15]): > 128 µg/mL |
| CC1=CC(=O)O[C@@H]1C/C=C(\C)CC[C@@H]1[C@@]2(C)CCC[C@@]3(C)C(O)O[C@@H](C[C@@]1(C)O)[C@H]23 (stereo not given in full) | > 128 µg/mL | > 128 µg/mL | > 128 µg/mL | > 128 µg/mL | > 128 | > 128 µg/mL | > 128 µg/mL | > 128 µg/mL | > 128 µg/mL | > 128 µg/mL | > 128 µg/mL | > 128 µg/mL | > 128 | > 128 | > 128 µg/mL | > 128 µg/mL | > 128 µg/mL | > 128 µg/mL | > 128 µg/mL | > 128 µg/mL | MIC (Staphylococcus hominis): > 128 µg/mL; MIC (Enterococcus faecalis [15]): > 128 µg/mL |
| CC1=CC(=O)OC1C/C=C(\C)CC[C@@H]1[C@@]2(C)CCC[C@@](C)(CO)[C@@H]2CC[C@@]1(C)O (stereo not given in full) | 317 µM | 317 µM | 158 µM | > 128 µg/mL | > 128 | 158 µM | 317 µM | 317 µM | > 128 µg/mL | > 128 µg/mL | 317 µM | 158 µM | > 128 | > 128 | 317 µM | 158 µM | 317 µM | 79.2 µM | 317 µM | 158 µM | MIC (Staphylococcus hominis): 317 µM; MIC (Enterococcus faecalis [15]): 158 µM |
